Test results as given in ChEMBL document CHEMBL3244396, “Synthesis and antileukemic activity of 5-substituted 2,3-dihydro-6,7-bis(hydroxymethyl)-1H-pyrrolizine diesters” (J Med Chem, 1977).

Legend:
[1] = tested on: L1210; test: Antileukemic activity against mouse L1210 cells allografted in female BDF1 mouse assessed as host mean survival time at 12.5 mg/kg, ip administered daily for 9 days as Klucel suspension starting 24 hrs after tumor inoculation relative to control; assay type: functional; conditions: route intraperitoneal
How it was run: (§1)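 L1210 leukemia given as an ascitic fluid cell inoculum, ip, to mice of the strain and sex in each line. Test material was given ip for nine daily doses starting 24 h after inoculation, in a Klucel (hydroxypropylcellulose) suspension. Read-out is mean survival time as %T/C versus controls, with >125 taken as significant.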

[2] = Cytotoxicity against human 9KB cells treated as ethanol solution; assay type: functional; conditions: read-out: ED50 (the source's name)
How it was run: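 Compound applied as an ethanol solution; activity read out as ED50 under the general screening protocol.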

[3] = tested on: Mus musculus; test: Toxicity in female BDF1 mouse allografted with mouse L1210 cells assessed as animal survival at 12.5 mg/kg, ip administered daily for 9 days as Klucel suspension starting 24 hrs after tumor inoculation measured on fifth day; assay type: organism-based; set-up: dose 12.5 mg/kg, route intraperitoneal; conditions: in vivo
How it was run: (§2)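 Female BDF1 mice bearing ip ascitic L1210 inoculum got nine daily ip doses in a Klucel suspension, starting 24 h after tumor inoculation. Toxicity was scored as toxicity-day survivors out of the group, recorded on the fifth day. Animal weight difference (T − C) was also tabulated.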

[4] = tested on: P388; test: Antitumor activity against mouse P388 cells allografted in female BDF1 mouse assessed as disease cures by measuring 30-days host survival at 25 mg/kg, ip administered daily for 9 days as Klucel suspension starting 24 hrs after tumor inoculation relative to control; assay type: functional; conditions: route intraperitoneal
How it was run: (§3)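 P388 leukemia given as an ascitic fluid cell inoculum, ip, to mice of the strain and sex in each line. Nine daily ip doses were given in a Klucel (hydroxypropylcellulose) suspension, starting 24 h after inoculation. Read-out is median survival time as %T/C, with >125 taken as significant; a "cure" means 30-day survival.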

[5] = tested on: P388; test: Antitumor activity against mouse P388 cells allografted in female CDF1 mouse assessed as disease cures by measuring 30-days host survival at 100 mg/kg, ip administered daily for 9 days as Klucel suspension starting 24 hrs after tumor inoculation relative to control; assay type: functional; conditions: route intraperitoneal; how it was run: as §3
[6] = tested on: L1210; test: Antileukemic activity against mouse L1210 cells allografted in female BDF1 mouse assessed as change in body weight at 100 mg/kg, ip administered daily for 9 days as Klucel suspension starting 24 hrs after tumor inoculation; assay type: functional; conditions: route intraperitoneal
How it was run: (§4)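 Ascitic fluid carrying L1210 cells was inoculated ip. Compound was given ip as a Klucel (hydroxypropylcellulose) suspension in nine daily doses, starting 24 h after inoculation. Body-weight difference (treated minus control) was recorded on day 5. Survival was scored as %T/C of mean survival time.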

[7] = tested on: L1210; test: Antileukemic activity against mouse L1210 cells allografted in female BDF1 mouse assessed as host mean survival time at 100 mg/kg, ip administered daily for 9 days as Klucel suspension starting 24 hrs after tumor inoculation relative to control; assay type: functional; conditions: route intraperitoneal; how it was run: as §1
[8] = tested on: L1210; test: Antileukemic activity against mouse L1210 cells allografted in female BDF1 mouse assessed as change in body weight at 200 mg/kg, ip administered daily for 9 days as Klucel suspension starting 24 hrs after tumor inoculation; assay type: functional; conditions: route intraperitoneal; how it was run: as §4
[9] = tested on: P388; test: Antitumor activity against mouse P388 cells allografted in female CDF1 mouse assessed as disease cures by measuring 30-days host survival at 50 mg/kg, ip administered daily for 9 days as Klucel suspension starting 24 hrs after tumor inoculation relative to control; assay type: functional; conditions: route intraperitoneal; how it was run: as §3
[10] = tested on: Mus musculus; test: Toxicity in female BDF1 mouse allografted with mouse L1210 cells assessed as animal survival at 100 mg/kg, ip administered daily for 9 days as Klucel suspension starting 24 hrs after tumor inoculation measured on fifth day; assay type: organism-based; set-up: dose 100 mg/kg, route intraperitoneal; conditions: in vivo; how it was run: as §2
[11] = tested on: L1210; test: Antileukemic activity against mouse L1210 cells allografted in female BDF1 mouse assessed as host mean survival time at 50 mg/kg, ip administered daily for 9 days as Klucel suspension starting 24 hrs after tumor inoculation relative to control; assay type: functional; conditions: route intraperitoneal; how it was run: as §1
[12] = tested on: Mus musculus; test: Toxicity in female BDF1 mouse allografted with mouse L1210 cells assessed as animal survival at 25 mg/kg, ip administered daily for 9 days as Klucel suspension starting 24 hrs after tumor inoculation measured on fifth day; assay type: organism-based; set-up: dose 25 mg/kg, route intraperitoneal; conditions: in vivo
How it was run: (§5)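 L1210 leukemia passaged as ascitic fluid and inoculated ip. Test agent given ip as a Klucel (hydroxypropylcellulose) suspension, nine daily doses starting 24 h after tumor inoculation. Acute toxicity read as toxicity-day survivors per group (out of 6), recorded on day 5. Animal weight difference T − C was also recorded. Follows NCI screening protocols.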

[13] = tested on: P388; test: Antitumor activity against mouse P388 cells allografted in female BDF1 mouse assessed as disease cures by measuring 30-days host survival at 12.5 mg/kg, ip administered daily for 9 days as Klucel suspension starting 24 hrs after tumor inoculation relative to control; assay type: functional; conditions: route intraperitoneal; how it was run: as §3
[14] = tested on: L1210; test: Antileukemic activity against mouse L1210 cells allografted in female BDF1 mouse assessed as host mean survival time at 200 mg/kg, ip administered daily for 9 days as Klucel suspension starting 24 hrs after tumor inoculation relative to control; assay type: functional; conditions: route intraperitoneal; how it was run: as §1
[15] = tested on: Mus musculus; test: Toxicity in female BDF1 mouse allografted with mouse P388 cells assessed as animal survival at 12.5 mg/kg, ip administered daily for 9 days as Klucel suspension starting 24 hrs after tumor inoculation; assay type: organism-based; set-up: dose 12.5 mg/kg, route intraperitoneal; conditions: in vivo
How it was run: (§6)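 P-388 leukemia ascitic fluid inoculated ip. Compound given ip as a suspension in Klucel (hydroxypropylcellulose), once daily for nine doses beginning 24 h post-inoculation. Acute toxicity assessed as toxicity-day survivors per group. Survival was followed up to 30 days, with 30-day survival counted as "cure". Follows NCI screening protocols.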

[16] = tested on: Mus musculus; test: Toxicity in female BDF1 mouse allografted with mouse P388 cells assessed as animal survival at 25 mg/kg, ip administered daily for 9 days as Klucel suspension starting 24 hrs after tumor inoculation; assay type: organism-based; set-up: dose 25 mg/kg, route intraperitoneal; conditions: in vivo; how it was run: as §6
[17] = tested on: Mus musculus; test: Toxicity in female BDF1 mouse allografted with mouse L1210 cells assessed as animal survival at 50 mg/kg, ip administered daily for 9 days as Klucel suspension starting 24 hrs after tumor inoculation measured on fifth day; assay type: organism-based; set-up: dose 50 mg/kg, route intraperitoneal; conditions: in vivo; how it was run: as §5
[18] = tested on: P388; test: Antitumor activity against mouse P388 cells allografted in female BDF1 mouse assessed as change in body weight at 12.5 mg/kg, ip administered daily for 9 days as Klucel suspension starting 24 hrs after tumor inoculation; assay type: functional; conditions: route intraperitoneal
How it was run: (§7)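 Ascitic fluid carrying P388 cells was inoculated ip. Compound was given ip in nine daily doses, starting 24 h after inoculation, in Klucel (hydroxypropylcellulose) suspension or in saline with Tween-80. Body-weight difference (treated minus control) was recorded on day 5. Survival was scored as %T/C of median survival time, and 30-day survival counted as cure.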

[19] = tested on: P388; test: Antitumor activity against mouse P388 cells allografted in female CDF1 mouse assessed as change in body weight at 200 mg/kg, ip administered daily for 9 days as Klucel suspension starting 24 hrs after tumor inoculation; assay type: functional; conditions: route intraperitoneal; how it was run: as §7
[20] = tested on: L1210; test: Antileukemic activity against mouse L1210 cells allografted in female BDF1 mouse assessed as change in body weight at 12.5 mg/kg, ip administered daily for 9 days as Klucel suspension starting 24 hrs after tumor inoculation; assay type: functional; conditions: route intraperitoneal; how it was run: as §4
[21] = tested on: P388; test: Antitumor activity against mouse P388 cells allografted in female CDF1 mouse assessed as change in body weight at 100 mg/kg, ip administered daily for 9 days as Klucel suspension starting 24 hrs after tumor inoculation; assay type: functional; conditions: route intraperitoneal; how it was run: as §7
[22] = tested on: Mus musculus; test: Toxicity in female CDF1 mouse allografted with mouse P388 cells assessed as animal survival at 50 mg/kg, ip administered daily for 9 days as Klucel suspension starting 24 hrs after tumor inoculation; assay type: organism-based; set-up: dose 50 mg/kg, route intraperitoneal; conditions: in vivo; how it was run: as §6
[23] = tested on: Mus musculus; test: Toxicity in female CDF1 mouse allografted with mouse P388 cells assessed as animal survival at 100 mg/kg, ip administered daily for 9 days as Klucel suspension starting 24 hrs after tumor inoculation; assay type: organism-based; set-up: dose 100 mg/kg, route intraperitoneal; conditions: in vivo; how it was run: as §6
[24] = tested on: L1210; test: Antileukemic activity against mouse L1210 cells allografted in female BDF1 mouse assessed as change in body weight at 50 mg/kg, ip administered daily for 9 days as Klucel suspension starting 24 hrs after tumor inoculation; assay type: functional; conditions: route intraperitoneal; how it was run: as §4
[25] = tested on: P388; test: Antitumor activity against mouse P388 cells allografted in female CDF1 mouse assessed as change in body weight at 50 mg/kg, ip administered daily for 9 days as Klucel suspension starting 24 hrs after tumor inoculation; assay type: functional; conditions: route intraperitoneal; how it was run: as §7
[26] = tested on: L1210; test: Antileukemic activity against mouse L1210 cells allografted in female BDF1 mouse assessed as host mean survival time at 25 mg/kg, ip administered daily for 9 days as Klucel suspension starting 24 hrs after tumor inoculation relative to control; assay type: functional; conditions: route intraperitoneal; how it was run: as §1
[27] = tested on: Mus musculus; test: Toxicity in female CDF1 mouse allografted with mouse P388 cells assessed as animal survival at 200 mg/kg, ip administered daily for 9 days as Klucel suspension starting 24 hrs after tumor inoculation; assay type: organism-based; set-up: dose 200 mg/kg, route intraperitoneal; conditions: in vivo; how it was run: as §6
[28] = tested on: P388; test: Antitumor activity against mouse P388 cells allografted in female BDF1 mouse assessed as change in body weight at 25 mg/kg, ip administered daily for 9 days as Klucel suspension starting 24 hrs after tumor inoculation; assay type: functional; conditions: route intraperitoneal; how it was run: as §7
[29] = tested on: L1210; test: Antileukemic activity against mouse L1210 cells allografted in female BDF1 mouse assessed as change in body weight at 25 mg/kg, ip administered daily for 9 days as Klucel suspension starting 24 hrs after tumor inoculation; assay type: functional; conditions: route intraperitoneal; how it was run: as §4

CC(=O)OCc1c(COC(C)=O)c(-c2ccc(Cl)cc2)n2c1CCC2
T/C [1]: 95%
EC50 [2]: > 2.8 µg/mL
Activity [3]: Non-toxic
T/C [4]: 123%
T/C [5]: 66%
Activity [6]: -3.8 g
T/C [7]: 76%
Activity [8]: -3.8 g
T/C [9]: 118%
Activity [10]: Non-toxic
T/C [11]: 117%
Activity [12]: Non-toxic
T/C [13]: 119%
T/C [14]: 64%
Activity [15]: Non-toxic
Activity [16]: Non-toxic
Activity [17]: Non-toxic
Activity [18]: -0.6 g
Activity [19]: 0.5 g
Activity [20]: 0.7 g
Activity [21]: -3.3 g
Activity [22]: Non-toxic
Activity [23]: Non-toxic
Activity [24]: -1.8 g
Activity [25]: -1.9 g
T/C [26]: 102%
Activity [27]: Toxic
Activity [28]: -0.2 g
Activity [29]: 0.6 g
